From PubChem
Rows were chosen to be rich in hits. Some 1.8% of all compounds tested hit in one or more screens of this group.
CHRM5 agonist = human M5 muscarinic receptor agonists, primary screen, CHO-K1 cells, Fluo-8 calcium fluorescence. CHO-K1 hM5 cells; 0% DMSO wells, 100% maximal acetylcholine response. activation, % at 3 µM. 360,000 compounds, 0.19% hits. AID 624037, 2012;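 active = activation above the run's mean over test compounds plus 3 SD, cut at about 23% in these data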;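 also: signal is peak over basal fluorescence ratio across the kinetic read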
CHRM5 antagonist = human M5 muscarinic receptor antagonists, primary screen, CHO cells, Fluo-8 calcium fluorescence | CHO-hM5 cells, ACh EC80 | 360,000 compounds, 0.59% hits | AID 624040, 2012 | inhibition, % at 3 µM | Muscarinic acetylcholine receptor M5 (Homo sapiens), P08912;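 active = inhibition above a per-plate cutoff, the mean of that plate's test compounds plus 3 SD, cut at about 27% in these data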;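 also: 0% = acetylcholine EC80 with DMSO and 100% = DMSO without agonist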
M5 PAM = human M5 muscarinic receptor positive allosteric modulators, primary screen, CHO-K1 cells, Fluo-8 calcium fluorescence | CHO-K1 hM5, ACh EC20 PAM; 0% = ACh EC20, 100% = ACh EC100 | Muscarinic acetylcholine receptor M5 (Homo sapiens), P08912 | AID 624038, 2012 | activation, % at 3 µM | 360,000 compounds, 0.3% hits;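 active = activation above the run cutoff, the mean activation of all test compounds plus 3 SD, cut at about 18% in these data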
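Measured by: Fluo-8 calcium fluorescence; material: human M5 receptor in CHO-K1 cells; schedule: Post-acetylcholine fluorescence recording 140 s; benchmarks: low control EC20 acetylcholine (0%), high control EC100 acetylcholine (100%); read-out: Max/basal fluorescence ratio as % of EC20–EC100 ACh window; compound: single dose, 3 µM nominal final test concentration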
CHRM4 PAM = human M4 muscarinic receptor positive allosteric modulators, primary screen, CHO-K1 cells, Fluo-8 calcium fluorescence | Muscarinic acetylcholine receptor M4 (Homo sapiens), P08173 | CHO-K1 hM4/Gqi5, ACh EC20; 0% = ACh EC20, 100% = maximal ACh | activation, % at 3 µM | 360,000 compounds, 0.4% hits;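 active = activation above its plate's cutoff, the mean activation of sample wells plus 3 SD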
Target sequence (P08173 whole entry, looked up): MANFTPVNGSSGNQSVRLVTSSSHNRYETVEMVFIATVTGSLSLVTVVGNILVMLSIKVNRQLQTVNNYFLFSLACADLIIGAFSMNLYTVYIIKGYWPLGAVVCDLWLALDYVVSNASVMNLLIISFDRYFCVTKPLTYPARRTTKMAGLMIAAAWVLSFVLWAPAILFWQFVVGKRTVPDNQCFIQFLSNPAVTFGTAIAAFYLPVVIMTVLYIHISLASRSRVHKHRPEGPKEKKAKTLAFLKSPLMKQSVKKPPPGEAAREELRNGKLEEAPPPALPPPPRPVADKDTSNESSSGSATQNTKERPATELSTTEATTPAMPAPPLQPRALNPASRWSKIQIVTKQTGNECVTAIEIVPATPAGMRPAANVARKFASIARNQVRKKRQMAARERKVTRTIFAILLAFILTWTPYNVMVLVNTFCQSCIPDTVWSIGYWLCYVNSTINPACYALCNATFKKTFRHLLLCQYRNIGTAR
CHRM4 agonist = human M4 muscarinic receptor agonists, primary screen, CHO-K1 cells, Fluo-8 calcium fluorescence | CHO-K1 hM4/Gqi5; vehicle 0%, full acetylcholine response 100% | 360,000 compounds, 0.14% hits | activation, % at 3 µM | Muscarinic acetylcholine receptor M4 (Homo sapiens), P08173;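 active = activation above the run mean over all test wells plus 3 SD, cut at about 32% in these data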;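 also: peak over basal fluorescence ratio per well then scaled between controls; 0% = DMSO wells and 100% = acetylcholine at EC100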
M4 antag = human M4 muscarinic receptor antagonists, primary screen, CHO cells, Fluo-8 calcium fluorescence. CHO-hM4 cells, ACh EC80. inhibition, % at 3 µM. 360,000 compounds, 0.73% hits;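 active = inhibition above its plate's cutoff, the mean inhibition of sample wells plus 3 SD, cut at about 27% in these data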;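 also: 0% = acetylcholine EC80 with DMSO and 100% = DMSO without agonist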
Starred values were filed as active, the others as inactive.

For CCc1nn(-c2cc(Cl)ccc2OC)c2c1C(=O)CCC2 the results were CHRM5 agonist -5, CHRM5 antagonist -11, M5 PAM 18*, CHRM4 PAM 10, CHRM4 agonist -1 and M4 antag -2.
Screening Cc1cc(=O)[nH]c(SC(C)C(=O)Nc2cccc3ccccc23)n1 (centres undefined) returned CHRM5 agonist -3, CHRM5 antagonist 20, M5 PAM -2, CHRM4 PAM -1, CHRM4 agonist 1 and M4 antag -15.
For O=C(OCn1ncc(Br)c(Br)c1=O)c1ccccc1Cl the results were CHRM5 agonist -1, CHRM5 antagonist 4, M5 PAM 12, CHRM4 PAM 7, CHRM4 agonist 0 and M4 antag 24.
`c1csc(CNc2nc(NCC3CCCCC3)c3sccc3n2)c1` gave CHRM5 agonist 10, CHRM5 antagonist 26, M5 PAM -5, CHRM4 PAM -13, CHRM4 agonist 19 and M4 antag 27*.
`CC[C@H](C)[C@H]1CNC(=S)N1CC1CCN(CCC23CC4CC(CC(C4)C2)C3)CC1` gave CHRM5 agonist -3, CHRM5 antagonist 18, M5 PAM -19, CHRM4 PAM -15, CHRM4 agonist 2 and M4 antag 67*.
For COC(=O)[C@]12CCCCC=C1N(Cc1ccccc1)C(=O)[C@H](CC(=O)NCCCCc1ccccc1)C2 the results were CHRM5 agonist 2, CHRM5 antagonist 2, M5 PAM -5, CHRM4 PAM -2, CHRM4 agonist 5 and M4 antag -9.
CC1CCN(C(=O)COC(=O)c2ccc3ccccc3n2)CC1 was read as CHRM5 agonist 1, CHRM5 antagonist -4, M5 PAM -5, CHRM4 PAM -2, CHRM4 agonist 0 and M4 antag 4.
`Cc1ccccc1S(=O)(=O)c1c(C)cc(C)n(C(C)C)c1=O` gave CHRM5 agonist -5, CHRM5 antagonist -11, M5 PAM 22*, CHRM4 PAM 1, CHRM4 agonist 0 and M4 antag -10.
CCN(C(=O)C(C)OC(=O)c1nn(-c2ccccc2C(F)(F)F)cc1O)c1ccccc1 (centres undefined) was read as CHRM5 agonist 5, CHRM5 antagonist 11, M5 PAM -3, CHRM4 PAM 5, CHRM4 agonist 4 and M4 antag -6.
Screening CC1CCN(C(=O)c2ccc(N3CCOCC3)c([N+](=O)[O-])c2)CC1 returned CHRM5 agonist 5, CHRM5 antagonist -2, M5 PAM 1, CHRM4 PAM -4, CHRM4 agonist 2 and M4 antag -5.
CCCCC(CC)C(=O)Nc1cc(=O)[nH]c2nc3ccccc3n12 (centres undefined) was read as CHRM5 agonist -3, CHRM5 antagonist 12, M5 PAM -5, CHRM4 PAM 0, CHRM4 agonist 0 and M4 antag -7.
`CC(C)N1CCN(C(=O)c2ccc(NC(=O)c3ccc(Br)o3)cc2)CC1` gave CHRM5 agonist 3, CHRM5 antagonist -2, M5 PAM 20*, CHRM4 PAM 10, CHRM4 agonist 1 and M4 antag 0.
Screening Cc1cc(C(=O)NCCc2ccc(S(N)(=O)=O)cc2)no1 returned CHRM5 agonist 4, CHRM5 antagonist 3, M5 PAM 18*, CHRM4 PAM -5, CHRM4 agonist 0 and M4 antag 8.
Screening O=C(CNc1ccccc1OC(F)F)N1CCc2ccccc21 returned CHRM5 agonist -8, CHRM5 antagonist 2, M5 PAM -2, CHRM4 PAM -9, CHRM4 agonist 3 and M4 antag 5.
Cc1ccccc1-c1cc2nc(Oc3cccc4ccccc34)n(C)c(=O)c2s1 was read as CHRM5 agonist 0, CHRM5 antagonist 2, M5 PAM 0, CHRM4 PAM -2, CHRM4 agonist 0 and M4 antag 5.
Oc1ccc(C[C@@H]2CNCCN2CCc2cc(C(F)(F)F)cc(C(F)(F)F)c2)cc1 was read as CHRM5 agonist 8, CHRM5 antagonist -1, M5 PAM 15, CHRM4 PAM 25*, CHRM4 agonist 6 and M4 antag 15.
Screening CSc1ccccc1OCc1cc(C(=O)N2CCN3CCCC3C2)no1 (centres undefined) returned CHRM5 agonist -7, CHRM5 antagonist 14, M5 PAM -2, CHRM4 PAM -4, CHRM4 agonist 1 and M4 antag 1.
Cc1nnc(NC(=O)CSc2nc3ccccc3o2)s1 was read as CHRM5 agonist 3, CHRM5 antagonist -6, M5 PAM 2, CHRM4 PAM 32*, CHRM4 agonist 1 and M4 antag 6.
For Cc1cc2nc(C(C)(C)C)c(Cc3ccccc3)n2c(C)c1Br the results were CHRM5 agonist 2, CHRM5 antagonist -8, M5 PAM -2, CHRM4 PAM -8, CHRM4 agonist 0 and M4 antag -6.
Screening COc1ccc(OC)c2c1C(=O)C(Cl)=C(Cl)C2=O returned CHRM5 agonist 0, CHRM5 antagonist 23, M5 PAM -1, CHRM4 PAM -8, CHRM4 agonist 0 and M4 antag 61*.
Screening Clc1ccc(OCCN2CCN(c3ncnc4sccc34)CC2)cc1 returned CHRM5 agonist 4, CHRM5 antagonist 33*, M5 PAM -17, CHRM4 PAM -17, CHRM4 agonist 12 and M4 antag 35*.
`O=C(NCc1ccccc1)c1ccc(CS(=O)(=O)c2ccccc2)o1` gave CHRM5 agonist -1, CHRM5 antagonist -12, M5 PAM 22*, CHRM4 PAM 14, CHRM4 agonist 3 and M4 antag -13.
`COc1ccc(NC(=O)c2cc(C)cc(C)c2)cc1S(=O)(=O)N1CCCCC1` gave CHRM5 agonist -2, CHRM5 antagonist 4, M5 PAM -5, CHRM4 PAM 3, CHRM4 agonist -1 and M4 antag -1.
`O=C(c1ccccc1Nc1ccc(SC(F)F)cc1)N1CCCCC1` gave CHRM5 agonist -4, CHRM5 antagonist 1, M5 PAM 6, CHRM4 PAM 36*, CHRM4 agonist 0 and M4 antag 20.
